Laboratory results: ChEMBL document CHEMBL4680230, “Discovery of aryl-piperidine derivatives as potential antipsychotic agents using molecular hybridization strategy” (Eur J Med Chem, 2020)

Key:
D(2) dopamine receptor = D(2) dopamine receptor (Homo sapiens, UniProt P14416); assay: Antagonist activity at human D2 receptor expressed in HEK293 cells incubated for 60 mins by Eu-cAMP tracer based LANCE ultra cAMP assay; assay type: cell-based
[1] = target: 5-hydroxytryptamine receptor 2A (Homo sapiens, UniProt P28223); assay: Antagonist activity at human 5HT2A receptor expressed in CHO-K1 cells measured after 15 mins by FLIPR assay; assay type: cell-based
[2] = target: T1, 5-hydroxytryptamine receptor 1A (Homo sapiens, UniProt P08908); assay: Agonist activity at human 5H1A receptor expressed in HEK293 cells incubated for 60 mins by Eu-cAMP tracer based LANCE ultra cAMP assay; assay type: functional, cell-based
T1 sequence (P08908 whole entry): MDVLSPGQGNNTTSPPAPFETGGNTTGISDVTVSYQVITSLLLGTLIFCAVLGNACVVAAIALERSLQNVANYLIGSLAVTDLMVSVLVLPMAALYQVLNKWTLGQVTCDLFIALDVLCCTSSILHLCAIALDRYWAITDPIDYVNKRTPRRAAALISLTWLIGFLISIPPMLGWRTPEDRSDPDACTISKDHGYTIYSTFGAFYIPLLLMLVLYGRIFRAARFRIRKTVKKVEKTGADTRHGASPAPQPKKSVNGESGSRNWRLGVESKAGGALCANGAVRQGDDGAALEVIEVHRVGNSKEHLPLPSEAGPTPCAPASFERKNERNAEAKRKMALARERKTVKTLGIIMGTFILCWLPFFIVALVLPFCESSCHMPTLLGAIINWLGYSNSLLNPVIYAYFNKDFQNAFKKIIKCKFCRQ
Summary of the method: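 Cell-based TR-FRET cAMP assay on human 5-HT1A receptor-expressing cells. Cells were collected in stimulation buffer, added to the compound, centrifuged briefly and incubated 60 min at room temperature. Eu-cAMP tracer and ULight-anti-cAMP were then added, followed by another 60 min at room temperature before reading. The reference agonist was 8-OH-DPAT. […] came from sigmoidal nonlinear regression.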

[3] = target: T1, 5-hydroxytryptamine receptor 1A; assay: Displacement of [3H]5-HT from recombinant 5HT1A receptor (unknown origin) expressed in CHO cell membrane measured after 50 mins by microbeta scintillation counting method; assay type: cell membranes
[4] = target: T1, 5-hydroxytryptamine receptor 1A; assay: Agonist activity at recombinant 5HT1A receptor (unknown origin) expressed in CHO cell membrane assessed as [35S]GTPgammaS binding by liquid scintillation counting method; assay type: functional, cell membranes
[5] = Half life in mouse liver microsomes measured after 60 mins in presence of NADPH by LC-MS/MS analysis; assay type: ADME, Microsome
Summary of the method: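 Mouse liver microsomes (20 mg/ml stock) were incubated with compound in 0.1 M PBS, pH 7.4, at 37 °C. Compound came from a 1 mM methanol stock, diluted in methanol/water. Reaction was started with NADPH (10 mM stock). Aliquots at 0, 5, 10, 20, 40 and 60 min were quenched in cold methanol and centrifuged at 4 °C. Supernatants were analysed by LC-MS/MS.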

[6] = Drug concentration in ICR mouse cerebrospinal fluid at 1 mg/kg, iv measured after 1 hr; assay type: ADME, organism-based; details: read-out: Drug uptake
Summary of the method: (§1)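 Brain penetration in ICR mice, n = 3 per group, given 1 mg/kg intravenously. Plasma, cerebrospinal fluid and brain levels were measured at 1 h and 4 h post-dose. Kp is the brain-to-plasma concentration ratio.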

[7] = AUC (0 to 24 hrs) in ICR mouse at 25 mg/kg, po; assay type: ADME, organism-based; design: time < 24 hr, route oral, dose 25 mg/kg; details: in vivo
Summary of the method: (§2)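 Pharmacokinetics in ICR mice, n = 6 per group, after a single 5 mg/kg intravenous dose or a 25 mg/kg oral dose. Plasma exposure gave AUC over 0–24 h, t1/2, Cmax and Tmax. Oral bioavailability was derived from comparison of the two routes.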

[8] = AUC (0 to 24 hrs) in ICR mouse at 5 mg/kg, iv; assay type: ADME, organism-based; design: time < 24 hr, route intravenous, dose 5 mg/kg; details: in vivo; summary of the method: as §2
[9] = Brain to plasma partition coefficient, Kp of compound in ICR mouse at 1 mg/kg, iv measured after 1 hr; assay type: ADME, organism-based; summary of the method: as §1
[10] = Oral bioavailability in ICR mouse at 25 mg/kg; assay type: ADME, organism-based; details: in vivo; summary of the method: as §2
[11] = Brain to plasma partition coefficient, Kp of compound in ICR mouse at 1 mg/kg, iv measured after 4 hrs; assay type: ADME, organism-based; summary of the method: as §1
[12] = Drug concentration in ICR mouse brain at 1 mg/kg, iv measured after 1 hr; assay type: ADME, organism-based; summary of the method: as §1
[13] = Plasma concentration in ICR mouse at 1 mg/kg, iv measured after 4 hrs; assay type: ADME, organism-based; summary of the method: as §1
[14] = Tmax in ICR mouse at 25 mg/kg, po; assay type: ADME, organism-based; details: in vivo; summary of the method: as §2
[15] = Half life in ICR mouse at 5 mg/kg, iv; assay type: ADME, organism-based; details: in vivo; summary of the method: as §2
[16] = Plasma concentration in ICR mouse at 1 mg/kg, iv measured after 1 hr; assay type: ADME, organism-based; summary of the method: as §1
[17] = Half life in ICR mouse at 25 mg/kg, po; assay type: ADME, organism-based; details: in vivo; summary of the method: as §2
[18] = Drug concentration in ICR mouse brain at 1 mg/kg, iv measured after 4 hrs; assay type: ADME, organism-based; summary of the method: as §1
[19] = Cmax in ICR mouse at 25 mg/kg, po; assay type: ADME, organism-based; design: route oral, dose 25 mg/kg; details: in vivo; summary of the method: as §2

5-hydroxytryptamine receptor 2A, sequence (P28223 whole entry): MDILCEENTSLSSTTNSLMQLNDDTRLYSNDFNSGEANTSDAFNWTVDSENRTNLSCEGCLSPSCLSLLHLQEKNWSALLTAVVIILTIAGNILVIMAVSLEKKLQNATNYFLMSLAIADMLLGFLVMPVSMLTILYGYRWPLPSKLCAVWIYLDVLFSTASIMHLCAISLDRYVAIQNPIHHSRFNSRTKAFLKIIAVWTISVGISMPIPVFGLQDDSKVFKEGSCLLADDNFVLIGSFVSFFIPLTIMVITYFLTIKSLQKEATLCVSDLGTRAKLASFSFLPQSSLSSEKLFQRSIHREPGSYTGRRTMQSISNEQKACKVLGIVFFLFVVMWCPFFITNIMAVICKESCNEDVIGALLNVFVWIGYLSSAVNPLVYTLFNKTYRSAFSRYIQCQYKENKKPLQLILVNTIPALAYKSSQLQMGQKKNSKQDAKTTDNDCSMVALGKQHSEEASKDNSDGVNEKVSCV
D(2) dopamine receptor, sequence (P14416 whole entry): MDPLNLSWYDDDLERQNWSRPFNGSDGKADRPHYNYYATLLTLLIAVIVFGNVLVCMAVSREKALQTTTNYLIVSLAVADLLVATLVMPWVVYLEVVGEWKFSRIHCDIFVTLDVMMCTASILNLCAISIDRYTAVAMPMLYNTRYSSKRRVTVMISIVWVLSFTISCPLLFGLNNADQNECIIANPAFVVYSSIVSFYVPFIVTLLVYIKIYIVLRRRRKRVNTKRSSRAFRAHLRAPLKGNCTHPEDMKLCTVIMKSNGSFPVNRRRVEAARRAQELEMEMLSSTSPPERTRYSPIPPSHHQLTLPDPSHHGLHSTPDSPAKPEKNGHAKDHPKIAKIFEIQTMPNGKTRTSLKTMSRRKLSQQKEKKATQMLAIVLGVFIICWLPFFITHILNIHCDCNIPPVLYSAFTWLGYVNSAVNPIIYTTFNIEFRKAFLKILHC

| SMILES | EC50 ([2]; read-out: EC50) [nM] | IC50 (D(2) dopamine receptor; read-out: IC50) [nM] | EC50 ([2]; hek293) | IC50 ([1]; read-out: IC50) [nM] | also measured |
| --- | --- | --- | --- | --- | --- |
| O=C(c1ccccc1)N(CCCN1CCN(c2ccccn2)CC1)C1COC1 | 374 |  |  |  | IC50 (D(2) dopamine receptor; hek293): Not Active; IC50 ([1]; cho-k1): Not Active |
| O=C(CN1CCN(CCCc2c[nH]c3ccc(F)cc23)CC1)N(c1ccccc1)C1CCCCC1 | 7 |  |  |  | Ki [3]: 51.9 nM; EC50 [4]: 7 nM; Ki (D(2) dopamine receptor): 2160 nM; Ki [1]: 207 nM |
| COc1ccccc1N1CCN(CCCN(C(=O)c2ccccc2)C2COC2)CC1 |  | 3760 | Not Active |  | IC50 ([1]; cho-k1): Not Active |
| O=C(c1ccccc1)N(CCCN1CCC(c2noc3cc(F)ccc23)CC1)C1COC1 |  | 156 | Not Active | 18.8 | half-life [5]: 173 min |
| CC(C)N(CCCN1CCN(c2ccccn2)CC1)C(=O)c1ccccc1 | 22.8 |  |  |  | IC50 (D(2) dopamine receptor; hek293): Not Active; IC50 ([1]; cho-k1): Not Active |
| O=S(=O)(c1ccc(Cl)cc1)N(CCCN1CCC(c2noc3cc(F)ccc23)CC1)C1COC1 |  | 2 | Not Active | 34.6 |  |
| O=S(=O)(c1ccccc1)N(CCCN1CCC(c2noc3cc(F)ccc23)CC1)C1COC1 |  | 1.9 | Not Active | 9.3 |  |
| CC(C)N(CCCN1CCC(c2noc3cc(F)ccc23)CC1)C(=O)c1ccccc1 |  | 59.3 | Not Active | 11.6 | half-life [5]: 31.5 min |
| COc1ccccc1N1CCN(CCCN(C(=O)c2ccccc2)C(C)C)CC1 |  |  | Not Active |  | IC50 ([1]; cho-k1): Not Active |
| O=S(=O)(c1ccc(F)cc1)N(CCCN1CCC(c2noc3cc(F)ccc23)CC1)C1COC1 |  | 3 | Not Active | 15.1 | concentration at 1 h [6]: 2 ng/mL; AUC(0-t) at 24 h [7]: 259 ng·h/mL; AUC(0-t) at 24 h [8]: 829 ng·h/mL; Kp at 1 h [9]: 1.72; bioavailability [10]: 6.3%; Kp at 4 h [11]: 4.03; concentration at 1 h [12]: 129 ng/g; concentration at 4 h [13]: 2.7 ng/mL; Tmax [14]: 15 min; half-life [15]: 32.4 min; concentration at 1 h [16]: 75.4 ng/mL; half-life [17]: 120 min; concentration at 4 h [18]: 10.7 ng/g; Cmax [19]: 142 ng/mL |
| O=C(c1ccccc1)N(CCCN1CCN(c2ccccn2)CC1)CC1CC1 | 24.9 |  |  | 7720 | IC50 (D(2) dopamine receptor; hek293): Not Active |
| O=C(c1ccccc1)N(CCCN1CCN(c2cccc(Cl)c2Cl)CC1)C1COC1 | 583 | 1880 |  | 2180 |  |
| CCCN(CCCN1CCN(c2cccc(Cl)c2Cl)CC1)C(=O)c1ccccc1 | 452 | 485 |  | 3250 |  |
| COc1ccccc1N1CCN(CCCN(CC2CC2)C(=O)c2ccccc2)CC1 |  |  | Not Active |  | IC50 ([1]; cho-k1): Not Active |
| CCCN(CCCN1CCC(c2noc3cc(F)ccc23)CC1)C(=O)c1ccccc1 |  | 18.5 | Not Active | 73.1 | half-life [5]: 6.2 min |
| CC(C)N(CCCN1CCN(c2cccc(Cl)c2Cl)CC1)C(=O)c1ccccc1 | 46.1 | 528 |  | 2010 |  |
| O=S(=O)(c1ccc(C(F)(F)F)cc1)N(CCCN1CCC(c2noc3cc(F)ccc23)CC1)C1COC1 |  | 2.3 | Not Active | 92.7 |  |
| O=C(c1ccccc1)N(CCCN1CCN(c2cccc(Cl)c2Cl)CC1)CC1CC1 | 175 |  |  | 768 |  |
| N#Cc1ccc(S(=O)(=O)N(CCCN2CCC(c3noc4cc(F)ccc34)CC2)C2COC2)cc1 |  | 3.6 | Not Active | 11.3 |  |
| O=C(c1ccccc1)N(CCCN1CCC(c2noc3cc(F)ccc23)CC1)CC1CC1 |  |  | Not Active | 40.8 | half-life [5]: 6.9 min |
| CCCN(CCCN1CCN(c2ccccn2)CC1)C(=O)c1ccccc1 | 54.5 | 6930 |  | 7550 |  |
